Screens from PubChem.
MC4R antag cAMP: blocks human MC4R cAMP signaling. MC4R-expressing cells, MTII-stimulated cAMP, LANCE TR-FRET. inhibition, % at 6.5 µM. hit rate 0.48% among 360,000. AID 540295;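 active means inhibition above its plate's cutoff, the mean of tested wells on that plate plus 3 SD, cut at about 29% in these data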;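 further: 0% = Melanotan II alone and 100% = Melanotan II plus saturating MCL0020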
Target sequence (P32245 whole entry, looked up): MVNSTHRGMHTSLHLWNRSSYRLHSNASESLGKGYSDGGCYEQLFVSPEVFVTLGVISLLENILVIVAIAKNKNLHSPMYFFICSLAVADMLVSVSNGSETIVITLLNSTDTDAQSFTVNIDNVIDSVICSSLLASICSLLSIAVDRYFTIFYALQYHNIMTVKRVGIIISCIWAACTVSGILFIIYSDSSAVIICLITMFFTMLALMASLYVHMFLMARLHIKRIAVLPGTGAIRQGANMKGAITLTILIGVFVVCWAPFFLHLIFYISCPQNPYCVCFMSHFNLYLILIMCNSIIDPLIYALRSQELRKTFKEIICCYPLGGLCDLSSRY
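Assay system: U2OS cells stably expressing human melanocortin 4 receptor (MC4R) / Dosing: 6.5 µM / Timing: compound 30 min, challenge 1 h, detection 1 h / Measured by: Eu-cAMP/anti-cAMP TR-FRET, emission 671 nm / Replicates: singlicate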
CSC inhib: cancer stem cell inhibition; cancer stem cell-like cells viability, luminescence; inhibition, % at 7.5 µM; hit rate 1.1% among 300,000; AID 2717; in the data active means inhibition above about 75%; tested in HMLE shEcad cells
TMEM16A act: mouse TMEM16A channel activation, primary screen | Q8BHY3 | HEK293 TMEM16A/YFP-H148Q/I152L, iodide quench fluorescence; hits give low values | B-score at 10 µM | hit rate 0.3% among 340,000 | AID 623877;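 active means fluorescence-ratio B-score plate-corrected deviation score at least 3 library SD below zero, with starting fluorescence score within 5 deviations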;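 further: channel opened by trigger with iodide after compound preincubation; score built on the fluorescence ratio of max minus min over baseline; more negative score means more quench and so TMEM16A activation or potentiation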
TMEM16A inh: inhibitors of mouse TMEM16A calcium-activated chloride channel; HEK293 TMEM16A/YFP iodide influx fluorescence, ionomycin; normalized B-score (activity score, 25-100; higher = stronger inhibition) at 10 µM; hit rate 1.2% among 310,000; Q8BHY3; AID 588511;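 active means ratio plate-corrected score three or more library SD toward inhibition, starting fluorescence score within five deviations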;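 further: score derived from kinetic fluorescence span divided by baseline fluorescence per well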
Beta apoptosis: beta cell apoptosis inhibition | AID 435005 | protection from apoptosis, % (concentration not given with the values) | hit rate 0.8% among 300,000 | INS-1E cytokine-induced death, ATP luminescence, 48 h; percent of positive-control rescue, neutral wells zero;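 active means Every replicate reaches about 75%, or at least half do and their mean reaches it too, limit read from the data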;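 further: 0% = cytokine-treated negative control wells and 100% = positive control rescue; higher means more ATP so stronger rescue from cytokine killing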
MC4R ag barr: activates human MC4R beta-arrestin recruitment. P32245. U2OS MC4R beta-arrestin complementation, luminescence; percent of melanotan II response, DMSO zero. activation, % at 8.9 µM. hit rate 0.98% among 360,000;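 active means activation above a per-plate cutoff, the mean activation of sample wells on that plate plus 3 SD, cut at about 8% in these data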
* = called active by the depositor; i = inactive; ? = inconclusive; . = not tested or not shown; ! = a repeat was not active. In the library only some 3.8% were active in any assay of this set; here they are far more common.

SMILES	MC4R antag cAMP	CSC inhib	TMEM16A act	TMEM16A inh	Beta apoptosis	MC4R ag barr
FC(F)Sc1ccc(N=C2NN=C(c3ccc4c(c3)OCCO4)CS2)cc1	12	20	i	i	101*	2
O=c1[nH]c2cc(Cl)cc([N+](=O)[O-])c2c2ccc(Cl)cc12	5	.	.	.	.	-2
CC1(C)Cc2c(C#N)c(NC3CCCCC3)nc(-c3ccco3)c2CO1	14	77*	i	i	-3	-1
CCCOc1ccc(/C=C/C(=O)N2CCN(C(=O)c3ccco3)CC2)cc1OC	6	.	.	.	.	-2
Cc1cc(=O)c2ccc3ccccc3c2[nH]1	3	-15	i	i	-3	-1
Cc1ccc(NC(=O)CSc2n[nH]c(-c3cccnc3)n2)c(Br)c1	9	4	i	i	-3	-1
Cc1ccc(NC(=O)C2CCCN2C(=O)c2cccs2)c(C)c1 (stereo unspecified)	7	-1	i	i	4	-1
CC(C)C[C@H](CO)N(Cc1ccccc1)S(=O)(=O)N(Cc1ccccc1)[C@@H](CO)CC(C)C	21	107*	i	.	-5	-1
Cc1ccc2[nH]c(C)c(/C=C/c3cc[n+](C)cc3)c2c1	-43	15	i	i	72	-1
COCCNC(=O)C1CCCN(C(=O)c2cc(-c3ccccc3)cs2)CC1 (stereo unspecified)	3	.	.	.	.	0
COC(=O)c1ccc(-n2c(C)ccc2-c2ccccc2)cc1	0	11	i	i	-11	1
CCOCCCNC(=O)c1ccc(Cn2c(=S)[nH]c3c([nH]c4ccc(OC)cc43)c2=O)cc1	2	9	i	i	-4	-3
CCOc1cc(CNCCO)cc(Br)c1OCc1ccc(Cl)cc1	-5	85*	i	i	36	-1
CC(C)CCn1cnc2c([nH]c3cccc(Cl)c32)c1=O	-4	-8	i	i	-1	9.4*
N#CCC(=O)N/N=C/c1cc(-c2ccccc2)n(-c2ccc(Cl)cc2)c1-c1ccccc1	.	52	.	i	109*	.
CCOC(=O)c1ccc(N2C(=O)CC(N3CCCC(C)C3)C2=O)cc1 (stereo unspecified)	29*	-12	i	i	1	2
O=C1CN(S(=O)(=O)c2cccc(C(=O)O)c2)c2ccccc2N1	2	8	i	i	-3	0
COc1ccc(OCCC(=O)OCC(=O)NCCC2=CCCCC2)cc1	3	-10	-34*	i	-7	0
C[C@H]1CN([C@@H](C)CO)C(=O)Cc2cc(NC(=O)CCC(F)(F)F)ccc2O[C@H]1CN(C)Cc1ccc(C(F)(F)F)cc1	0	2	i	.	10	2
COc1ccc(CC2(CO)CCN(Cc3cc4ccccc4o3)CC2)cc1	5	1	i	25*	8	-2
CC1=Nc2ccc(C)cc2/C1=C/c1c(N)n2oc(C)cc2nc1=O	12	-7	i	i	1	9.2*!
O=C(CN1c2cccc3cccc(c23)S1(=O)=O)Nc1ccccc1F	4	-16	-7.8*	i	.	-1
COc1ccc(C(=O)N/N=C/c2sc3ccccc3c2O)cc1	-1	?	i	i	96*	-2
CCC(C)Nc1ccc(NC(C)CC)cc1 (stereo unspecified)	-4	82*	i	.	109*	2
C=CCN=C(NC#N)SCC(=O)c1cccc(OC)c1	-2	.	i	25*	-20	0
SMILES	MC4R antag cAMP	CSC inhib	TMEM16A act	TMEM16A inh	Beta apoptosis	MC4R ag barr
CC1(C(=O)NS(=O)(=O)C2CC2)CCN(C(=O)c2ccccc2OC(F)(F)F)C1 (stereo unspecified)	15	.	.	.	.	0
CCOc1ccc(-c2nnc(NC(=O)c3ccc(OCC(C)C)c(OC)c3)o2)cc1	13	103*	i	i	0	0
Oc1ccc(Oc2ccc3c(C(F)(F)F)cc(C(F)(F)F)nc3n2)cc1	14	2	i	i	15	15*
CC(CC(=O)NNC(=O)c1ccncc1)c1ccccc1 (stereo unspecified)	1	0	i	i	1	-3
CC1=C(C#N)C(C(F)(F)F)(C(F)(F)F)N=C(c2ccco2)N1	1	-13	i	i	101*	1
COc1ccc(-c2csc(NC(=O)C3CSC4(C)CCC(=O)N34)n2)c(OC)c1 (stereo unspecified)	9	12	i	i	3	-2
COc1cc(NC(=O)c2ccccc2F)ccc1NC(=O)c1cc2ccccc2o1	1	38	i	i	22	8.8*
Cc1ccc(C(=O)OCC(=O)NCCc2ccccc2)cc1C	8	-7	i	.	-7	0
Cc1cc(C)cc(-n2ncc3c2CCCC3NC(=O)CCN2Cc3ccccc3C2=O)c1 (stereo unspecified)	1	-1	i	i	-1	-2
CCN1C(=O)[C@H]2[C@H]3CN=C(SC)N3[C@@](Cc3ccccc3)(C(=O)OC)[C@H]2C1=O	4	.	.	.	.	0
Cc1cc(C)c2c(N)c3cccc(C)c3nc2n1	4	-4	i	i	98*	-4
Nc1nc2ccccc2n1/N=C/c1ccc([N+](=O)[O-])s1	2	5	i	i	108*	0
Cc1ccc(-c2nc(C(Cl)Cl)c3ccccc3n2)cc1	3	132*	i	i	94*	2
COc1ccc(C)cc1N(CC(N)=O)S(=O)(=O)c1ccc(C)cc1	4	-7	i	i	.	1
Cc1ccc(-c2n[nH]c(=S)n2/N=C/c2c(C)nn(-c3ccccc3)c2C)cc1	14	-8	i	i	14	3
CCOC(=O)Nc1ccc(OC(=O)Oc2ccc(NC(=O)OCC)cc2)cc1	-6	.	i	.	.	9.5*
O=C(NCCCn1ccnc1)c1ccc(S(=O)(=O)N2CCCCCC2)cc1	-3	34	i	i	1	-1
Cc1c(C(=O)NCc2ccc3c(c2)OCCO3)sc(=O)n1Cc1ccc(C(=O)N(C)C)cc1	12	.	.	.	.	-1
COCCCN(C(=O)CCOc1ccc(C)cc1)c1c(N)n(Cc2ccccc2)c(=O)[nH]c1=O	2	-12	i	i	.	-2
COc1cc(/C=C/C(=O)O)cc(S(=O)(=O)Nc2ccc(S(=O)(=O)N3CCCCC3)cc2)c1OC	16	.	i	.	.	-7
Cc1ccc(S(=O)(=O)NCC(=O)NCC(=O)NCCc2ccc(Cl)cc2)cc1C	9	.	.	.	.	-1
CCN(CC(=O)Nc1ccc(NC(C)=O)cc1)C(=O)/C=C/c1cn(-c2ccccc2)nc1-c1ccc(F)cc1	1	-13	i	i	.	8.4*
COc1ccccc1-c1cc(C(=O)NC2CCN(C)CC2)c2ccc(Cl)c(C)c2n1	-6	108*	i	i	112*	0
COc1ccc(N2CCN(c3cncc(C)n3)CC2)cc1	-1	.	.	.	.	-1
Cc1cccc(C)c1N=Nc1c(C)cc(O)cc1C	1	99*	i	i	7	1
